Measured values reported in ChEMBL document CHEMBL4715714, “Design, synthesis and biological evaluation of thiosemicarbazones, hydrazinobenzothiazoles and arylhydrazones as anticancer agents with a potential to overcome multidrug resistance” (Eur J Med Chem, 2016).
The source made the active and inactive calls. The calls are words filed in the database; no cut-off is given here.

system: A2780; test: Cytotoxicity against human A2780 cells assessed as inhibition of cell proliferation incubated for 72 hrs by MTT assay; format: functional, cell-based; settings: A2780, 72 h, read-out: IC50
In short: (§1)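 Cells were seeded (10000/well for A2780, 5000/well for MES-SA/Dx5 and KB-3-1/V1) and left to attach 12 h, then exposed to compound for 72 h. Medium was removed, and MTT (0.83 mg/mL) was added for 1 h at 37 °C. Cells were lysed in DMSO and absorbance read at 540 nm. Signal was corrected for unstained lysate background, normalized to untreated cells, and IC50 taken from a sigmoidal dose-response fit.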

Row | Structure (SMILES) | IC50
1 | C/C(=N\Nc1nc2ccccc2s1)c1ccccc1O | 8.74 µM
2 | Cc1ccc(NC(=S)N/N=C/c2ccccc2O)cc1 | 5.15 µM
3 | COc1ccc(NC(=S)N/N=C2\C(=O)Nc3ccccc32)cc1 | 7.49 µM

same assay, conditions: A2780, 72 h, read-out: pIC50 (converted)

Row | Structure (SMILES) | IC50
4 | C/C(=N\Nc1nc2ccccc2s1)c1ccccc1O | 8.32 µM
5 | Cc1ccc(NC(=S)N/N=C/c2ccccc2O)cc1 | 5.01 µM
6 | COc1ccc(NC(=S)N/N=C2\C(=O)Nc3ccccc32)cc1 | 7.41 µM

system: not listed separately; test: Selectivity ratio of IC50 for human MES-SA cells to IC50 for human MES-SA/DX5 cells incubated for 72 hrs by MTT assay; format: functional; settings: not given
In short: (§2)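 The selectivity ratio is the IC50 in P-gp-negative parental cells divided by the IC50 in the P-gp-positive resistant partner.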

Row | Structure (SMILES) | Ratio IC50
7 | C/C(=N\Nc1nc2ccccc2s1)c1ccccc1O | 1.91
8 | COc1ccc(NC(=S)N/N=C2\C(=O)Nc3ccccc32)cc1 | 1.87

system: KB-V1; test: Cytotoxicity against human KB-V1 cells assessed as inhibition of cell proliferation incubated for 72 hrs in presence of efflux pump inhibitor, Tariquidar by MTT assay; format: functional, cell-based; settings: not given

Row | Structure (SMILES) | Activity
9 | COc1ccc(NC(=S)N/N=C2\C(=O)Nc3ccccc32)cc1 | inactive

system: MES-SA/Dx5; test: Cytotoxicity against human MES-SA/DX5 cells transfected with mCherry fluorescent protein incubated for 72 hrs in presence of efflux pump inhibitor, Tariquidar by fluorescence assay; format: functional, cell-based; settings: not given
In short: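 The mCherry-expressing cells (lentiviral) were seeded at 5000 or 2500 per well, attached for 24 h, and exposed 72 h to compounds with Tariquidar coadministered. Live-cell signal was fluorescence at 585 nm excitation and 610 nm emission.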

Row | Structure (SMILES) | Activity
10 | C/C(=N\Nc1nc2ccccc2s1)c1ccccc1O | Active
11 | COc1ccc(NC(=S)N/N=C2\C(=O)Nc3ccccc32)cc1 | inactive

system: MES-SA/Dx5; test: Cytotoxicity against human MES-SA/DX5 cells assessed as inhibition of cell proliferation incubated for 72 hrs by MTT assay; format: functional, cell-based; settings: MES-SA/Dx5, 72 h, read-out: IC50; in short: as §1

Row | Structure (SMILES) | IC50
12 | C/C(=N\Nc1nc2ccccc2s1)c1ccccc1O | 5.52 µM
13 | Cc1ccc(NC(=S)N/N=C/c2ccccc2O)cc1 | 5.36 µM
14 | COc1ccc(NC(=S)N/N=C2\C(=O)Nc3ccccc32)cc1 | 3.59 µM

same assay, conditions: MES-SA/Dx5, 72 h, read-out: pIC50 (converted)

Row | Structure (SMILES) | IC50
15 | C/C(=N\Nc1nc2ccccc2s1)c1ccccc1O | 5.25 µM
16 | COc1ccc(NC(=S)N/N=C2\C(=O)Nc3ccccc32)cc1 | 3.47 µM

system: MES-SA; test: Cytotoxicity against human MES-SA cells transfected with mCherry fluorescent protein assessed as inhibition of cell proliferation incubated for 72 hrs by fluorescent assay; format: functional, cell-based; settings: Homo sapiens, MES-SA, 72 h; read-out: IC50
In short: (§3)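 MES-SA and MES-SA/Dx5 cells were made to stably express mCherry by lentiviral transduction. Cells were seeded at 5000 (96-well) or 2500 (384-well) per well, allowed to attach 24 h, then treated with compound dilutions for 72 h. Viability was read as fluorescence, excitation 585 nm, emission 610 nm.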

Row | Structure (SMILES) | IC50
17 | C/C(=N\Nc1nc2ccccc2s1)c1ccccc1O | 21.6 µM
18 | Cc1ccc(NC(=S)N/N=C/c2ccccc2O)cc1 | 1.44 µM
19 | COc1ccc(NC(=S)N/N=C2\C(=O)Nc3ccccc32)cc1 | 12.1 µM

same assay, conditions: Homo sapiens, MES-SA, 72 h; read-out: pIC50 (converted)

Row | Structure (SMILES) | IC50
20 | C/C(=N\Nc1nc2ccccc2s1)c1ccccc1O | 21.4 µM

system: HFF; test: Cytotoxicity against human HFF cells by MTT assay; settings: not given

Row | Structure (SMILES) | Activity
21 | C/C(=N\Nc1nc2ccccc2s1)c1ccccc1O | Toxic
22 | Cc1ccc(NC(=S)N/N=C/c2ccccc2O)cc1 | Toxic
23 | COc1ccc(NC(=S)NNC2=c3ccccc3=NC2=O)cc1 | Toxic

system: KB 3-1; test: Cytotoxicity against human KB-3-1 cells assessed as inhibition of cell proliferation incubated for 72 hrs by MTT assay; format: functional, cell-based; settings: KB 3-1, 72 h, read-out: IC50; in short: as §1

Row | Structure (SMILES) | IC50
24 | C/C(=N\Nc1nc2ccccc2s1)c1ccccc1O | 14.3 µM
25 | Cc1ccc(NC(=S)N/N=C/c2ccccc2O)cc1 | 3.36 µM
26 | COc1ccc(NC(=S)N/N=C2\C(=O)Nc3ccccc32)cc1 | 7.82 µM

same assay, conditions: KB 3-1, 72 h, read-out: pIC50 (converted)

Row | Structure (SMILES) | IC50
27 | C/C(=N\Nc1nc2ccccc2s1)c1ccccc1O | 13.8 µM
28 | Cc1ccc(NC(=S)N/N=C/c2ccccc2O)cc1 | 3.31 µM
29 | COc1ccc(NC(=S)N/N=C2\C(=O)Nc3ccccc32)cc1 | 7.59 µM

system: A2780 ADR; test: Cytotoxicity against human A2780adr cells assessed as inhibition of cell proliferation incubated for 72 hrs in presence of efflux pump inhibitor, Tariquidar by MTT assay; format: functional, cell-based; settings: not given

Row | Structure (SMILES) | Activity
30 | COc1ccc(NC(=S)N/N=C2\C(=O)Nc3ccccc32)cc1 | inactive

system: MES-SA/Dx5; test: Cytotoxicity against human MES-SA/DX5 cells incubated for 72 hrs in presence of efflux pump inhibitor, Tariquidar by MTT assay; format: functional, cell-based; settings: not given
In short: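 Run as the 72 h MTT viability readout (12 h attachment, MTT 0.83 mg/mL for 1 h, DMSO lysis, A540), with the P-gp inhibitor Tariquidar at 1 µM co-present. IC50 came from sigmoidal fits of 2 to 4 independent experiments.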

Row | Structure (SMILES) | Activity
31 | C/C(=N\Nc1nc2ccccc2s1)c1ccccc1O | Active
32 | COc1ccc(NC(=S)N/N=C2\C(=O)Nc3ccccc32)cc1 | inactive

system: not listed separately; test: Selectivity ratio of IC50 for human A2780 cells to IC50 for human A2780adr cells incubated for 72 hrs by MTT assay; format: functional; settings: not given; in short: as §2

Row | Structure (SMILES) | Ratio IC50
33 | COc1ccc(NC(=S)N/N=C2\C(=O)Nc3ccccc32)cc1 | 1.6

system: KB-V1; test: Cytotoxicity against human KB-V1 cells assessed as inhibition of cell proliferation incubated for 72 hrs by MTT assay; format: functional, cell-based; settings: KB-V1, 72 h, read-out: IC50; in short: as §1

Row | Structure (SMILES) | IC50
34 | C/C(=N\Nc1nc2ccccc2s1)c1ccccc1O | 12.1 µM
35 | Cc1ccc(NC(=S)N/N=C/c2ccccc2O)cc1 | 3.69 µM
36 | COc1ccc(NC(=S)N/N=C2\C(=O)Nc3ccccc32)cc1 | 3.78 µM

same assay, conditions: KB-V1, 72 h, read-out: pIC50 (converted)

Row | Structure (SMILES) | IC50
37 | C/C(=N\Nc1nc2ccccc2s1)c1ccccc1O | 11.5 µM
38 | Cc1ccc(NC(=S)N/N=C/c2ccccc2O)cc1 | 3.47 µM
39 | COc1ccc(NC(=S)N/N=C2\C(=O)Nc3ccccc32)cc1 | 3.98 µM

system: MES-SA; test: Cytotoxicity against human MES-SA cells assessed as inhibition of cell proliferation incubated for 72 hrs by MTT assay; format: functional, cell-based; settings: read-out: IC50; in short: as §1

Row | Structure (SMILES) | IC50
40 | C/C(=N\Nc1nc2ccccc2s1)c1ccccc1O | 12.5 µM
41 | Cc1ccc(NC(=S)N/N=C/c2ccccc2O)cc1 | 3.97 µM
42 | COc1ccc(NC(=S)N/N=C2\C(=O)Nc3ccccc32)cc1 | 6.1 µM

same assay, conditions: read-out: pIC50 (converted)

Row | Structure (SMILES) | IC50
43 | C/C(=N\Nc1nc2ccccc2s1)c1ccccc1O | 12.3 µM
44 | COc1ccc(NC(=S)N/N=C2\C(=O)Nc3ccccc32)cc1 | 6.03 µM

system: not listed separately; test: Selectivity ratio of IC50 for human KB-3-1 cells to IC50 for human KB-V1 cells incubated for 72 hrs by MTT assay; format: functional; settings: not given; in short: as §2

Row | Structure (SMILES) | Ratio IC50
45 | COc1ccc(NC(=S)N/N=C2\C(=O)Nc3ccccc32)cc1 | 2.04

system: not listed separately; test: Selectivity ratio of IC50 for human MES-SA cells transfected with mCherry to IC50 for human MES-SA/DX5 cells transfected with mCherry incubated for 72 hrs by fluorescent assay; format: functional; settings: not given

Row | Structure (SMILES) | Ratio IC50
46 | C/C(=N\Nc1nc2ccccc2s1)c1ccccc1O | 1.9
47 | COc1ccc(NC(=S)N/N=C2\C(=O)Nc3ccccc32)cc1 | 3.17

system: MES-SA/Dx5; test: Reduction in P-gp expression in human MES-SA/DX5 cells at IC20 concentration incubated for 5 days by calcein-AM staining based flow cytometric analysis; format: functional, cell-based; settings: time 5.0 day
In short: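 MES-SA/Dx5 cells were grown 5 days with compound at IC20 values calculated from viability assays, then recovered in drug-free medium refreshed every fifth day. At 80% confluency, cells were stained with Calcein AM with or without verapamil, with TO-PRO-3 excluding dead cells, and analysed by flow cytometry for the P-gp-negative fraction.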

Row | Structure (SMILES) | inhibition
48 | COc1ccc(NC(=S)N/N=C2\C(=O)Nc3ccccc32)cc1 | Active

system: MES-SA/Dx5; test: Cytotoxicity against human MES-SA/DX5 cells transfected with mCherry fluorescent protein assessed as inhibition of cell proliferation incubated for 72 hrs by fluorescent assay; format: functional, cell-based; settings: Homo sapiens, MES-SA/Dx5, 72 h; read-out: IC50; in short: as §3

Row | Structure (SMILES) | IC50
49 | C/C(=N\Nc1nc2ccccc2s1)c1ccccc1O | 11.6 µM
50 | Cc1ccc(NC(=S)N/N=C/c2ccccc2O)cc1 | 1.87 µM
51 | COc1ccc(NC(=S)N/N=C2\C(=O)Nc3ccccc32)cc1 | 4.15 µM

same assay, conditions: Homo sapiens, MES-SA/Dx5, 72 h; read-out: pIC50 (converted)

Row | Structure (SMILES) | IC50
52 | C/C(=N\Nc1nc2ccccc2s1)c1ccccc1O | 8.91 µM

system: not listed separately; test: Cytotoxicity against human A2780adr cells assessed as inhibition of cell proliferation incubated for 72 hrs by MTT assay; format: functional, cell-based; settings: A2780 ADR, read-out: IC50; in short: as §1

Row | Structure (SMILES) | IC50
53 | Cc1ccc(NC(=S)N/N=C/c2ccccc2O)cc1 | 6.01 µM
54 | COc1ccc(NC(=S)N/N=C2\C(=O)Nc3ccccc32)cc1 | 4.84 µM

same assay, conditions: A2780 ADR, read-out: pIC50 (converted)

Row | Structure (SMILES) | IC50
55 | C/C(=N\Nc1nc2ccccc2s1)c1ccccc1O | 9.77 µM
56 | Cc1ccc(NC(=S)N/N=C/c2ccccc2O)cc1 | 6.03 µM
57 | COc1ccc(NC(=S)N/N=C2\C(=O)Nc3ccccc32)cc1 | 4.68 µM
